Compounds with a hit are over-represented: about 2.1% of the library has one in this group of screens.
hK5 inh = human KLK5 protease inhibitors, primary screen, biochemical, 1536-well; 210,000 tested, 0.59% active; inhibition, % at 5 µM; recombinant hK5, fluorogenic AMC substrate cleavage; Kallikrein-5 (Homo sapiens), Q9Y337;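 active means inhibition of 40% or more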;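 further: 0% = enzyme controls without compound and 100% = no-enzyme blanks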
FXIa inh = human FXIa protease inhibitors, primary screen, biochemical, 1536-well | Coagulation factor XI (Homo sapiens), P03951 | purified FXIa, Boc-Glu-Ala-Arg-AMC fluorogenic substrate | inhibition, % at 5 µM | 220,000 tested, 0.14% active | AID 798, 2007;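 active means inhibition of at least 40%; inactive means inhibition below 40%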;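 further: fluorescence of freed AMC excited at 355 nm; 0% = enzyme without compound and 100% = no enzyme blank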
Target sequence (P03951 19-387 limits assumed): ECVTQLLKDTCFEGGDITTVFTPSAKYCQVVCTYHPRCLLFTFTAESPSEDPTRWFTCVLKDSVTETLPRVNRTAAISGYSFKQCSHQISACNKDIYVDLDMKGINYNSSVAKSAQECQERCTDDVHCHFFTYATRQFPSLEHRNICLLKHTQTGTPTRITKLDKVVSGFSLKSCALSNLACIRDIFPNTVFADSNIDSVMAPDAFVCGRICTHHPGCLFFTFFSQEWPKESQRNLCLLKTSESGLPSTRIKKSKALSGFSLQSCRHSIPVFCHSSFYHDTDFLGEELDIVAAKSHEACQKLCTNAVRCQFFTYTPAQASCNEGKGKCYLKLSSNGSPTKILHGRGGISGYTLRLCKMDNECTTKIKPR
Target sequence (P03951 388-625 limits assumed): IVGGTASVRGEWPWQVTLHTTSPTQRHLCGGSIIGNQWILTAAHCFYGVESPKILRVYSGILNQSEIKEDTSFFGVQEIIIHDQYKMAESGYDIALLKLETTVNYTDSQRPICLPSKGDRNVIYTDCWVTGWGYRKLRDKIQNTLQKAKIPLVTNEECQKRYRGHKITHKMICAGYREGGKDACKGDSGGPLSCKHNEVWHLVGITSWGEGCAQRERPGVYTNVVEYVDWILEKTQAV
EP2 modulator = EP2 receptor modulators, cAMP readout, primary screen, cell-based, HTRF cAMP, PGE2 stimulation. Prostaglandin E2 receptor EP2 subtype (Homo sapiens), P43116. EP2-expressing cells, cAMP HTRF FRET, PGE2 co-stimulation. induction, % at 25 µM. 260,000 tested, 0.83% active. AID 940, 2007;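 active means compounds whose cAMP rise, as percent of the full-agonist control response, exceeds 60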;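 further: rat C6 glioma line stably carrying human EP2 under a CMV promoter; the protocol text gives 20 µM as final concentration; 100% = response of wells given 1 µM PGE2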
FXIIa inh 1536 = human FXIIa protease inhibitors, primary screen, biochemical, 1536-well. Coagulation factor XII (Homo sapiens), P00748. purified FXIIa, Boc-QGR-AMC fluorogenic substrate, 2 h. inhibition, % at 5 µM. 220,000 tested, 0.3% active; in the data active means inhibition above about 40%;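 further: 0% = enzyme with no compound and 100% = blank without enzyme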
Thrombin inh = human alpha-thrombin inhibitors, primary screen, counter-screen for coagulation protease inhibitor project, biochemical, 1536-well, fluorogenic AMC substrate | Prothrombin (Homo sapiens), P00734 | Boc-VPR-AMC fluorogenic substrate cleavage | inhibition, % at 5 µM | 220,000 tested, 0.26% active | AID 1046, 2008;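 active means inhibition at or above 40%; inactive means inhibition below 40%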;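 further: 0% = enzyme with no compound and 100% = wells without enzyme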
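Material: human alpha-thrombin enzyme / Medium: pH 7.5 Tris (50 mM) with NaCl 150 mM, Tween 20 0.05% / Compound: single-point dosing at 5 µM, 0.2% DMSO / Incubation: enzyme reaction carried out at room temperature / Detection: AMC fluorescence, 355/460 nm / Read-out basis: percent inhibition scaled between no-compound controls and no-enzyme blanks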
EP2 antag = human EP2 receptor antagonists, primary screen, TR-FRET cAMP, C6 glioma cells; Prostaglandin E2 receptor EP2 subtype (Homo sapiens), P43116; C6 glioma cells expressing human EP2; cells stimulated with saturating PGE2; inhibition, % at 25 µM; 260,000 tested, 0.52% active;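 active means percent inhibition above 40 after rounding to a whole number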;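 further: rat C6 glioma host cells with rolipram phosphodiesterase inhibitor present; the protocol text gives 20 µM as final concentration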
EP2 cAMP induct = cAMP induction in EP2, EP4, beta2-AR and parental cells, confirmation, counter-screen for EP2 modulator project, cell-based, five parallel assays, C6 glioma, HEK293; cAMP HTRF induction; plus low (about EC15) PGE2 agonist; 1,300 tested, 47% active; calls only at 20 µM (by protocol); shares compounds with EP2 modulator;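 active means cAMP induction above 50% in the main assay while under 30% in all four parallel counter assays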;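 further: rat C6 glioma cells stably expressing human EP2 receptor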
* = called active by the depositor; i = inactive; x = no result shown; + = active, no number.

SMILES	hK5 inh	FXIa inh	EP2 modulator	FXIIa inh 1536	Thrombin inh	EP2 antag	EP2 cAMP induct
CN(C)Cc1ccccc1Sc1cccc2ccccc12	-23.2	2.8	75.3*	5.8	-2.0	7.7	+
N#CN=C1SCCS1	-17.3	-4.3	65.6*	9.6	-9.7	13.4	i
O=C(CSCc1c(Cl)cccc1Cl)Nc1ccccc1-c1ccccc1	-9.5	4.0	75.0*	13.4	-1.0	6.5	i
Cc1cc(NC(=O)CCN2C(=O)/C(=C\c3ccccc3)SC2=S)no1	-1.8	2.4	-26.8	10.1	5.8	11.2	x
Nc1ccc(SC(F)(F)F)cc1C(=O)c1ccccc1	1.5	-2.8	69.3*	8.8	-3.9	x	i
C=C(C)CN1CCN(C(=O)CCn2c(-c3ccccn3)nc3ccccc32)CC1	x	x	-22.0	x	x	5.5	x
CCCN(CCC)C(C)C(=O)NCC1(c2ccccc2)CCCC1 (stereo not given)	-6.6	-2.2	73.6*	3.6	-3.7	1.0	+
CC(=O)O[C@H]1C[C@@H](OC(C)=O)C(C)(C)C2C[C@@H](OC(C)=O)[C@]3(C)C([C@H](OC(C)=O)C[C@@]4(C)[C@H](c5ccoc5)OC(=O)[C@H]5O[C@]543)[C@]21C (stereo not given in full)	x	x	70.1*	x	x	9.0	+
CCOP(=O)(c1ccccc1)c1nc(-c2ccccc2C)oc1N1CCCCC1 (stereo not given)	-15.6	-4.7	69.9*	14.1	-6.2	5.4	+
CN1C(=O)/C(=C/c2ccccc2OCc2cccc(F)c2)N(C)C1=S	-4.6	1.1	70.0*	20.0	1.8	11.0	+
C[C@]12CC[C@@H]3c4ccc(O)cc4CC[C@H]3[C@@H]1CCC2=O	-11.9	-0.1	-51.8	10.3	0.1	15.1	x
CCOC(=O)c1c(-c2ccc(C)cc2)csc1NC(=O)CCN1CC(C)OC(C)C1 (stereo not given)	-8.4	2.8	86.5*	12.4	-3.4	5.8	+
COc1cccc2[nH]c3c(N4CCCCC4)ncnc3c12	-6.4	-7.0	94.4*	3.0	-2.2	3.9	+
O=S(=O)([O-])CCc1cccc[n+]1CC(O)COc1ccccc1Cl (stereo not given)	x	x	-7.6	x	x	6.1	x
CC(C)(C)SCCNS(=O)(=O)c1ccc2ccccc2c1	-15.1	7.3	0.9	12.0	-1.8	3.7	x
Cc1cc(=O)[nH]c(SCC(=O)N2CCC(C(N)=O)CC2)n1	-4.8	-8.3	13.4	0.3	-3.0	5.9	x
CSc1ccccc1NC(=O)CN(c1cccc(C)c1)S(C)(=O)=O	-23.7	-3.6	2.8	2.2	-3.0	4.0	x
CCOC(=O)c1c(-c2ccc(C)o2)csc1NC(=O)CN1CCCCC1	4.3	1.7	65.5*	8.8	-4.6	4.3	i
Cc1cccc(C(=O)c2c(N)sc3c2CCCC3)c1	-5.8	4.0	53.5	11.0	-3.0	2.1	x
Cn1c(=O)[nH]c(=O)c2[nH]c(NCCCO)nc21	x	x	-5.3	x	x	11.0	x
CCC1Oc2ccc(C)cc2N(Cc2cccc(C)c2)C1=O (stereo not given)	-3.5	-10.6	75.3*	-3.3	-5.5	5.9	+
COc1ccc2c(c1)c1nc3ccccc3nc1n2CCCN1C(=O)c2ccccc2C1=O	-10.0	1.5	5.3	10.3	-4.5	14.2	x
COc1ccc([C@@H]2CCN(C(=O)Cc3cc(OC)ccc3OC)C[C@H]2O)cc1	x	x	12.8	x	x	2.8	x
Cc1ccccc1/C=C/c1nc2ccccc2c(=O)n1CCc1ccccc1	-7.9	5.0	70.6*	9.4	-12.7	12.6	+
COc1ccc(-c2csc(N3C(=O)C4C5c6ccccc6C(c6ccccc65)[C@@H]4C3=O)n2)cc1 (stereo not given in full)	-19.7	0.2	6.6	7.6	-2.7	21.6	x
SMILES	hK5 inh	FXIa inh	EP2 modulator	FXIIa inh 1536	Thrombin inh	EP2 antag	EP2 cAMP induct
FC(F)(F)c1cc(-c2ccccc2)nc2nc(N3CCOCC3)sc12	-11.2	-5.2	67.1*	6.0	0.3	10.3	+
COc1cccc(N=c2oc3c(C)ncc(CO)c3cc2C(=O)Nc2ccccc2OC)c1	-12.5	-4.8	67.8*	15.3	2.3	x	i
CCOC(=O)C1=CN(CC2CCCO2)C=C(C(=O)OCC)C1c1ccccc1C(F)(F)F (stereo not given)	-12.1	-6.9	73.6*	-1.8	-2.7	5.4	i
COc1ccc(OC)c(-c2cnc(OC(C)(C)C)nc2OC(C)(C)C)c1	-10.9	4.2	69.8*	7.5	-5.2	7.8	i
CCN1c2ncccc2C(=O)NC12CCN(C(=O)c1cnn(CC)c1)CC2	x	x	-28.8	x	x	6.2	x
COC(=O)NC1(C(F)(F)F)C(=O)NC(C)=C1C(=O)OC (stereo not given)	-6.3	5.0	70.7*	17.6	1.4	10.5	i
CCOC(=O)c1cc(CC)sc1NC(=O)c1ccc2c(c1)OCCO2	-11.7	0.9	69.2*	12.5	-1.5	11.3	+
Cc1ccc(NC(=O)CSc2nnc3c(n2)C2(C)CCC3C2(C)C)c(C)c1 (stereo not given)	x	x	-16.9	x	x	9.5	x
Cc1ccc(C)n1-c1cc([N+](=O)[O-])ccc1-n1ccnc1	0.8	2.9	9.1	8.6	-0.1	7.4	x
Cn1ncc(SCc2ccccc2)c(Cl)c1=O	-0.3	-7.3	-31.4	7.2	-0.1	6.2	x
Cc1cc(C)c2c(n1)sc1c(=O)n(Cc3ccccc3Cl)nnc12	-8.3	3.5	66.7*	6.7	2.7	x	i
Cc1occc1-c1nnc(SCC(=O)Nc2ccccc2N2CCCCC2)n1C	-10.6	2.9	55.2	17.8	4.0	7.2	i
COc1cccc(CN2CCc3c(nc(N4CCCCC4)[nH]c3=O)C2)c1	x	x	17.4	x	x	x	x
CC1CCC(C(C)C)C(OC(=O)COC(=O)c2cc(O)ccc2N)C1 (stereo not given)	-23.7	-10.8	43.3	-9.6	-7.2	17.5	x
N#CC(C#N)=C1C=CC=CN1/C(=C\c1ccccc1Cl)C(=O)c1ccccc1	-9.8	-2.3	-29.6	2.1	-3.1	24.4	x
Nc1ccc(S(=O)(=O)c2cccc(N)c2)cc1	0.8	-11.3	-7.3	7.4	-4.7	6.2	x
N#Cc1cn(-c2ccccc2)nc1-c1cc2ccccc2oc1=O	-25.3	-3.8	65.0*	-5.6	2.0	7.8	i
C=CCn1c(=O)c2c(nc(-c3ccc(S(=O)(=O)O)cc3)n2C)n(C)c1=O	x	x	66.2*	x	x	19.1	i
CCCOc1ccc(Cl)cc1CNc1ccccc1	20.6	-0.1	73.0*	6.3	-0.7	2.1	+
CCOC(=O)c1c(C=O)c(C)n(Cc2ccccc2Cl)c1C	-10.5	5.8	72.2*	9.8	-3.4	3.9	i
O=C(CSc1nc2cc(Cl)ccc2s1)N1CCCc2ccccc21	-7.6	4.1	67.8*	17.4	3.3	4.0	+

Screening data (PubChem)
